pEC50: −log10 of the molar value. Activity calls are given as the source filed them.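 The calls were made as follows: active = half-maximal effective dose for blocking growth of human endothelial cells at most 100 µM; inactive = the rest.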

The subject of this test is HUVEC proliferation, viability ATP luminescence. The test can be described thus: growth suppression of umbilical vein endothelial cells – cell-based, HUVEC, ATP luminescence, dose response (AID 822).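 Also: cells exposed to compound for 72 h before the ATP read.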 The method, boiled down: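 Test system: HUVEC; Input: 1250 HUVEC cells seeded per well; Doses: 0.039–20 µM, 0.2% DMSO; Evaluation: % viability versus median cell-only wells, EC50 from 4-parameter fit; Medium: EBM plus 2% FBS; Incubation: compound treatment 72 h, 37 °C; Signal: luminescent ATP measurement with CellTiter-Glo reagent; Plate: collagen-coated multiwell plates.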
Consider `CC(=O)n1cc(-c2ccncc2)c2ccccc21`, for which the EC50 (commonly the concentration that produces a half-maximal response) was > 10 µM (inactive). For the molecule `COc1cccc2sc(Nc3nnc(-c4ccc(F)cc4)o3)nc12`, the negative logarithm of the EC50 (pEC50) (as a rule, −log10 of the EC50, conventionally taken in molar units) was 6.02. Take `CCc1cc(-c2n[nH]c(C)c2Oc2ccc(C(C)C)cc2)c(O)cc1O`: the pEC50 is 5.20. For `COC(=O)/C(=C\Nc1ccc(Cl)cc1Cl)NC(=O)c1ccc(Cl)cc1Cl`, the negative-log EC50 (pEC50) was 5.12. As to `COc1cccc(-c2cc(C(=O)Nc3cc(C)n(Cc4ccc(Cl)cc4)n3)no2)c1`, the pEC50 was 4.91. The same measure, in the same setting: with `CCCc1[nH]nc2c1C(c1ccc(Br)s1)C(C#N)=C(N)O2` (stereo not drawn) the figure was 5.06.

Consider `Cc1nc(Nc2ccc3c(c2)OCCO3)c2nnn(Cc3ccccc3Cl)c2n1`, for which the negative-log EC50 (pEC50) was 5.15. As for `OCCNc1nc2ccccc2n1-c1ncnc2sc3c(c12)CCC3`, the pEC50 is 4.94.

On to `CCn1c(=N)n(CC(=O)C23CC4CC(CC(C4)C2)C3)c2ccccc21`, for which the negative-log EC50 (pEC50) is 5.06. Take `CN1CCN(c2ccccc2NC(=O)c2ccc(OCc3ccccc3)cc2)CC1`: the negative-log EC50 (pEC50) was 4.97.

As for `Cc1ccc(C)n1NC(=O)c1ccccc1O`, the EC50 is > 10 µM (inactive).

Consider `Nc1nc(Nc2cccc3ccccc23)nc(C2CCCC2=O)n1` (stereo not drawn), for which the negative-log EC50 (pEC50) is 4.94. As to `Oc1c(CN2CCN(c3ccccn3)CC2)cc(Cl)c2cccnc12`, the pEC50 was 5.13. Still for that read-out and setting: then `c1ccc(-c2nc(N3CCCCCC3)c3ccccc3n2)nc1`, with 5.81; and `CCOC(=O)N1CCN(c2ncnc3c2oc2nc(C(C)C)c4c(c23)CCC4)CC1`, with 4.71; and `CC1CCC(C(=O)c2c(O)c3ccccc3oc2=O)CC1` (stereo not drawn), with 5.11. Take `CCCCCn1c(CN2CCN(c3cc(Cl)ccc3C)CC2)nc2c1c(=O)[nH]c(=O)n2C`: the negative-log EC50 (pEC50) is 5.49. Turning to `Cc1ccccc1CS(=O)(=O)c1nnc([C@H](Cc2ccccc2)NC(=O)OC(C)(C)C)o1`, the pEC50 is 4.94.

`Nc1c(S(=O)(=O)c2ccccc2)c2nc3ccccc3nc2n1/N=C/c1cccc(O)c1`: the pEC50 is 5.22. For `COc1ccc(-n2c(SCC(=O)Nc3sc4c(c3C#N)CCCC4)nnc2-c2ccc(O)cc2)cc1`, the negative logarithm of the EC50 (pEC50) is 5.37. Take `COc1ccc(C(=O)Nc2ccccc2C(=O)N(Cc2ccco2)C(C(N)=O)C(C)C)cc1` (stereo not drawn): the pEC50 is 4.84. For `O=C1CCCc2c1[nH]c1ccc(Br)cc21`, the EC50 was > 10 µM (inactive).

Consider `OC(COc1ccc(Cl)c2ccccc12)CN1CCN(c2ccccn2)CC1` (stereo not drawn), for which the negative-log EC50 (pEC50) was 4.91.

With `O=C(COc1ccc(Cl)cc1)Nc1ccccc1C(=O)NCc1ccco1`, the pEC50 was 4.79. Still for that read-out and setting: then `Cc1ccc(S(=O)(=O)c2c(C)nn(C(C)(C)C)c2OC(=O)c2ccc(Br)o2)cc1`, with 5.34; and `Cc1ccccc1C(=O)c1cccn1CC(=O)NCCN1CCN(c2cccc(C)c2C)CC1`, with 5.08. `Cc1cc(NC(=O)COC(=O)C(Nc2ccc(C(F)(F)F)cc2Cl)C(C)C)no1` (stereo not drawn): the pEC50 is 4.92. For `Cc1cccc(C)c1OCC(=O)N=Nc1c(O)[nH]c2ccc(Br)cc12`, the negative-log EC50 (pEC50) was 5.15. `CC(C)=CCC/C(C)=C/CCC(C)NCCN1CCNCC1` (stereo not drawn): the pEC50 was 4.83. Take `Cc1cc(N2CCCCC2)nc2ccc(NC(=O)c3ccc(Br)o3)cc12`: the pEC50 is 4.77. On to `CCCCCCOC(=O)C(C#N)c1nc2ccccc2nc1N1CCN(CC)CC1` (stereo not drawn), for which the pEC50 was 5.09.

Take `O=c1[nH]c2cc3c(cc2cc1C(c1nnnn1Cc1ccccc1)N1CCCCCC1)OCCO3` (stereo not drawn): the negative logarithm of the EC50 (pEC50) was 4.88. Take `OCc1ccc(O)c2ncccc12`: the pEC50 was 4.69. `c1cc2c3c(cccc3c1)NC1(CCCCCC1)N2`: the EC50 is > 10 µM (inactive). Consider `N#CC1=C(N)Oc2cc(Nc3ccccc3)ccc2C1c1ccncc1` (stereo not drawn), for which the pEC50 was 5.88. Turning to `COc1ccc(C2Oc3ccccc3C3=C2C(c2cccs2)n2ncnc2N3)cc1` (stereo not drawn), the pEC50 was 4.79. The same measure, in the same setting: then `CC(=O)Nc1ccc(S(=O)(=O)NC2=C(N3CCN(Cc4ccccc4)CC3)C(=O)c3ccccc3C2=O)cc1`, with 5.17. Consider `CC(C)CNC(=O)c1coc(=O)c(Br)c1`, for which the EC50 was > 10 µM (inactive). Consider `CC1CC(C)(C)CC2(C1)NC(=S)N(c1ccccc1)N2` (stereo not drawn), for which the pEC50 is 4.91.

With `CN1CCN(CCCN2c3ccccc3Sc3ccc(C(F)(F)F)cc32)CC1`, the negative-log EC50 (pEC50) was 5.18. On the same count and under the same terms, with `Cc1ccc(-c2nn3c(C)nnc3s2)cc1NC(=O)c1ccc(-c2cccc(Cl)c2)o1` the figure was 5.33; with `Nc1c(C(=O)NCc2ccc(F)cc2)c2nc3ccccc3nc2n1CCCN1CCOCC1`, 4.98. As for `Cc1ccccc1-c1nc(CN2CCC(C(=O)NCCCN3CC(C)CC(C)C3)CC2)c(C)o1` (stereo not drawn), the negative-log EC50 (pEC50) is 5.31. Same read-out and setting: with `Cc1ccc(C2Oc3ccccc3C3=C2C(c2cccs2)n2ncnc2N3)cc1` (stereo not drawn) the figure was 4.87; with `CCCCn1c(SCC(=O)Nc2cc(NC(=O)c3ccco3)ccc2C)nc2ccccc2c1=O`, 4.91; with `C=C(C)COc1ccc(-c2n[nH]c(C)c2-c2ccccc2OC)c(O)c1`, 4.88. For `Oc1ccccc1NCC(O)Cn1ccc2ccccc21` (stereo not drawn), the negative-log EC50 (pEC50) was 5.06. Take `O=C(CSc1ccc2c(c1)OCCO2)Nc1ccc(Cl)cn1`: the pEC50 is 5.26. Consider `O=S(=O)(CCN(CCS(=O)(=O)C(F)(F)F)CC1CCCO1)C(F)(F)F` (stereo not drawn), for which the negative logarithm of the EC50 (pEC50) was 4.90. Regarding `CC(=O)SC(C[N+](=O)[O-])c1cn(C(C)=O)c2ccccc12` (stereo not drawn), the pEC50 is 5.17.

With `Nc1c(C(=O)NCc2ccccc2)nnn1Cc1cccc(Cl)c1`, the negative logarithm of the EC50 (pEC50) is 4.86.

For the molecule `COc1ccc(NC(=O)c2cc3n(n2)C(C(F)(F)F)CC(c2ccc(OC)cc2)N3)cc1` (stereo not drawn), the negative-log EC50 (pEC50) was 5.00. `CCCCc1oc2ccccc2c1C(=O)c1cc(I)c(OCCN(CC)CC)c(I)c1`: the pEC50 was 5.24. Still for that read-out and setting: with `COc1ccc(CNC(=O)c2cc3c(C)nc4ccccc4c3o2)c(OC)c1` the figure was 4.93; with `O=C(/C=C/c1ccc(Cl)cc1)c1cccnc1`, 4.76. `COC(=O)C(CC(=O)c1ccc(Br)cc1)n1ccnc1` (stereo not drawn): the pEC50 was 5.03. As to `COc1ccccc1OCC(=O)Nc1cccc(-c2nc3ccccc3o2)c1`, the negative-log EC50 (pEC50) was 4.86. On to `COc1ccc(NC(=O)c2ccccc2NC(=O)COc2ccccc2)cc1`, for which the pEC50 is 4.95. Take `CCOc1cc(N2CCOCC2)c(OCC)cc1NC(=O)COc1cccc2cccnc12`: the negative logarithm of the EC50 (pEC50) was 4.83. `C/C(CC1CC2=C(CC1(C)C)C(C)(C)CCC2)=N\NC(N)=S` (stereo not drawn): the negative-log EC50 (pEC50) is 5.31.

In the case of `COc1ccc(-c2nnc(Nc3nc4c(OC)cccc4s3)o2)cc1`, the pEC50 was 5.36.

On to `CCOC(=O)c1c(N)sc2c(OC)c(Br)ccc12`, for which the pEC50 was 4.78. Take `Cc1cc(NC(=O)CSc2nc3c(sc4ccccc43)c(=O)n2CCCN2CCOCC2)n[nH]1`: the pEC50 was 4.74. In the case of `CC1=CC(C)(C)N2C(=O)C3(C(C#N)=C(N)Oc4cc(O)ccc43)c3c(C)c(C)cc1c32` (stereo not drawn), the pEC50 is 5.21.

Turning to `CCOC(=O)c1cnc(-n2nc(C)cc2C)nc1NC1CCCCC1`, the negative logarithm of the EC50 (pEC50) is 6.57. As for `Cc1ccccc1NS(=O)(=O)c1ccc(N2CCCC2=O)cc1`, the pEC50 is 4.71. Same read-out and setting: then `Cc1ccc(C(=O)c2c(C)oc3c2C(=O)C(=O)c2ccccc2-3)cc1`, with 4.70; and `Cn1nc(C(C)(C)C)cc1C(=O)NCc1ccc(N2CCCC2=O)cc1`, with 4.80; and `CCOc1cc(/C=N\NC(=O)Cn2nc([N+](=O)[O-])cc2C)ccc1OCc1cccc2ccccc12`, with 4.68.

`Cc1ccc(C(=O)Nc2ncc(Cc3ccccc3)s2)o1`: the negative logarithm of the EC50 (pEC50) was 6.15. In the case of `CC1=C(C(=O)OCc2ccc3c(c2)OCO3)C(c2ccccc2)NC(=O)N1` (stereo not drawn), the negative logarithm of the EC50 (pEC50) was 4.85. As for `CC(=O)Oc1ccc(N(C(C)=O)S(=O)(=O)c2cccs2)c2ccccc12`, the negative-log EC50 (pEC50) was 5.05. In the case of `CC(=O)C(C(C)=O)c1c(Cl)c(O)c(O)c2c(C(=O)c3ccccc3)coc12`, the pEC50 was 5.27. Same read-out and setting: with `Cc1cc(C)n(-c2nc(NCCCO)c3c4c(sc3n2)CCCC4)n1` the figure was 5.62; with `Cc1ccc(S(=O)(=O)N2CCCN(S(=O)(=O)c3ccc(C(F)(F)F)cc3)CC2)cc1`, 5.15. Regarding `Cc1nc2sccn2c(=O)c1CCN1CCC(=C(c2ccc(F)cc2)c2ccc(F)cc2)CC1`, the negative-log EC50 (pEC50) is 5.05.

In the case of `Cc1ccc(Cn2nc(C)c(NC(=O)c3cc(-c4ccc5c(c4)OCO5)on3)c2C)cc1`, the pEC50 was 4.99. On to `COc1ccc2c(c1)c1nc3ccccc3nc1n2CC(=O)OC(C)C`, for which the pEC50 was 4.95.

For the molecule `CCCCOc1ccc(C(=O)C(CN2CCOCC2)c2ccccc2)cc1` (stereo not drawn), the pEC50 is 5.51.

Turning to `CC(C)c1nnc(NC(=O)CCS(=O)(=O)c2nc(-c3cccs3)cc(C(F)(F)F)n2)s1`, the negative-log EC50 (pEC50) is 5.00. Regarding `CN(C)c1ccc(/C=C(\C#N)C(=O)Nc2nc3c(s2)CCN(Cc2ccccc2)C3)cc1`, the pEC50 was 5.41.

Consider `COc1cc(/C=c2\s/c(=C(/C#N)C(=O)N3CCCC3)n(-c3ccccc3)c2=O)ccc1O`, for which the pEC50 was 4.79.

For the molecule `Cc1cc(C)c2c(c1)SC1=NC(c3ccccc3)(C(F)(F)F)NC(=O)N12` (stereo not drawn), the pEC50 is 5.07. In the case of `Cc1cccc(C)c1N1CCN(c2ccc3nnc(C(F)(F)F)n3n2)CC1`, the pEC50 is 5.24. Same read-out and setting: then `Cc1ccccc1-c1nc(CN2CCC(C(=O)NCCC3=CCCCC3)CC2)c(C)o1`, with 5.17. Same read-out and setting: then `CN1CCN(C(=O)c2ccc(COc3ccc(Cl)cc3Cl)cc2)CC1`, with 4.87; and `Cc1cc(C)n(-c2nc(NCCC(C)C)c3c4c(sc3n2)COC(C)(C)C4)n1`, with 4.84; and `COc1cccc(C(=O)CSc2nnc(-c3cc(OC)cc(OC)c3)o2)c1`, with 4.74.

On to `Cc1ccc(C)c(N2CCN(CCCNC(=O)Cn3cc4c(n3)CCCCC4)CC2)c1`, for which the pEC50 was 4.96. As to `O=C(N/N=C/c1ccco1)c1cc(-c2ccc3ccccc3c2)n[nH]1`, the negative logarithm of the EC50 (pEC50) is 5.03. For `Cc1cc(C)c2oc(-c3ccc(Cl)c(NC(=O)c4ccc(C#N)cc4F)c3)nc2c1`, the pEC50 is 4.96.

With `O=C(Nc1ccc2nn(-c3ccccc3)nc2c1)c1ccc2c(c1)OCCO2`, the negative logarithm of the EC50 (pEC50) is 4.70. Consider `Cc1ccc2c(c1)c1c(n2CC(O)Cn2c(C)nc3ccccc32)/C(=N\O)CCC1` (stereo not drawn), for which the pEC50 was 5.05.

Source of the values: PubChem BioAssay AID822 (SRMLSC, 2007).
